# Reference: ChEMBL document CHEMBL1128219, “In vitro antimalarial activity of chalcones and their derivatives” (J Med Chem, 1995)
# Columns and labels:
# Plasmodium falciparum [1] = assay: In vitro antimalarial activity against chloroquine-sensitive Plasmodium falciparum D6 (CDC/Sierra Leone I); format: functional, organism-based
# Method in brief: (§1)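 Compound DMSO solution diluted 400-fold in RPMI 1640 containing 25 mM Hepes, 32 mM NaHCO3 and 10% human plasma, then 2-fold serial dilutions over 11 concentrations. Parasites exposed 48 h at 37 °C under 5% O2/5% CO2/90% N2, then [3H]hypoxanthine added for a further 18 h. DNA harvested onto glass filters and counted by scintillation. IC50 from logistic dose-response fit.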
# Plasmodium falciparum [2] = assay: In vitro antimalarial activity against chloroquine-resistant Plasmodium falciparum CDC/Indochina III W2; format: functional, organism-based; method in brief: as §1
# [3] = Ratio of IC50 of W2 strain to D6 strain.; format: functional
# Method in brief: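 Resistance index is IC50 against chloroquine-resistant P. falciparum W2 (CDC/Indochina III) divided by IC50 against chloroquine-sensitive D6 (CDC/Sierra Leone I). Compounds dissolved in DMSO, diluted 400-fold into RPMI 1640 with 25 mM Hepes, 32 mM NaHCO3 and 10% human plasma, then 2-fold serially over 11 concentrations. Parasites were exposed for 48 h at 37 °C (5% O2, 5% CO2, 90% N2), then given [3H]hypoxanthine for 18 h. IC50 came from logistic fits.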
# Plasmodium falciparum [4] = assay: In vitro antimalarial activity against chloroquine-resistant Plasmodium falciparum CDC/Indochina III W2; Not active; format: functional, organism-based; method in brief: as §1
# Plasmodium falciparum [5] = assay: In vitro antimalarial activity against chloroquine-sensitive Plasmodium falciparum D6 (CDC/Sierra Leone I); Not active; format: functional, organism-based; method in brief: as §1
# [6] = Compound was evaluated for the pKa value in water at 20 degrees Centigrade; format: physicochemical
# Plasmodium falciparum [7] = assay: In vitro antimalarial activity against chloroquine-sensitive Plasmodium falciparum CDC/Sierra Leone I D6; Not active; format: functional, organism-based; method in brief: as §1
pKa [6],SMILES,IC50 (Plasmodium falciparum [1]),IC50 (Plasmodium falciparum [2]),Resistance index [3],IC50 (Plasmodium falciparum [4]),IC50 (Plasmodium falciparum [5]),IC50 (Plasmodium falciparum [7])
–,COc1ccc(C(=O)/C=C/c2ccc(Cl)cc2Cl)c(OC)c1,0.77 µM,0.9 µM,1.2,–,–,–
–,COc1ccc(C(=O)/C=C/c2cccc(Cl)c2Cl)c(OC)c1,1.29 µM,1.38 µM,1.1,–,–,–
–,COc1ccc(C(=O)CCc2ccc(F)c(F)c2)c(OC)c1,> 16 µM,> 16 µM,–,Not Active,Not Active,–
–,O=C(/C=C\c1ccnc2ccccc12)c1cc(Cl)ccc1Cl,0.19 µM,0.23 µM,1.2,–,–,–
–,O=C(/C=C\c1ccnc2ccccc12)c1ccc(Cl)c(Cl)c1,1.69 µM,0.8 µM,0.5,–,–,–
–,O=C(/C=C/c1cc2ccccc2nc1Cl)c1ccc(F)cc1F,0.98 µM,1 µM,1,–,–,–
–,COc1cccc(OC)c1C(=O)/C=C\c1ccc(Cl)cc1,1.24 µM,0.77 µM,0.6,–,–,–
–,O=C(/C=C/c1cc2ccccc2nc1Cl)c1cccnc1,2.53 µM,0.71 µM,0.3,–,–,–
–,O=C(/C=C/c1ccc(Cl)cc1Cl)c1ccc(-n2ccnc2)cc1,0.9 µM,1.18 µM,1.3,–,–,–
–,COc1ccc(C(=O)/C=C\c2ccc(Cl)cc2Cl)c(OC)c1OC,0.43 µM,0.36 µM,0.8,–,–,–
–,COc1ccc(C(=O)/C=C/c2ccc(C(F)(F)F)cc2)c(OC)c1,0.68 µM,0.75 µM,1.1,–,–,–
–,COc1ccc(/C=C/C(=O)c2ccc(F)cc2F)c(OC)c1,19.1 µM,11.1 µM,0.6,–,–,–
–,COc1ccc(C(=O)/C=C/c2cccc(Cl)c2Cl)cc1OC,1.96 µM,1.14 µM,0.6,–,–,–
5.4,c1ccc2cnccc2c1 [ISOQUINOLINE],–,–,–,–,–,–
–,COc1ccc(C(=O)/C=C/c2cc3ccccc3nc2Cl)c(OC)c1,1.29 µM,1 µM,0.8,–,–,–
–,COc1ccc(C(=O)/C=C/c2cc3ccccc3nc2Cl)cc1OC,0.72 µM,0.51 µM,0.7,–,–,–
–,COc1ccc(C(=O)/C=C/c2ccc(F)c(F)c2)c(OC)c1,2.1 µM,2.09 µM,1,–,–,–
–,COc1ccc(C(=O)/C(C)=C/c2ccc(Cl)cc2Cl)c(OC)c1,6.26 µM,2.46 µM,0.4,–,–,–
–,COc1ccc(OC)c(C(=O)/C=C/c2cccc(Cl)c2Cl)c1,1.1 µM,0.92 µM,0.8,–,–,–
–,COc1ccc(OC)c(C(=O)/C=C\c2ccc(Cl)cc2Cl)c1,0.92 µM,0.75 µM,0.8,–,–,–
–,COc1ccc(C(=O)CCc2ccc(Cl)cc2Cl)c(OC)c1,> 15 µM,> 15 µM,–,Not Active,–,Not Active
–,COc1ccc(/C=C(\C)C(=O)c2ccc(Cl)cc2Cl)c(OC)c1,> 14 µM,> 14 µM,–,Not Active,Not Active,–
–,COc1ccc(C(=O)/C=C/c2ccc(F)cc2F)c(OC)c1,1.95 µM,1.9 µM,1,–,–,–
–,COc1ccc(/C=C/C(=O)c2ccc(Cl)cc2Cl)c(OC)c1,3.4 µM,3.8 µM,1.1,–,–,–
